From the EternaBench riboswitch data

System: MS2 coat protein
Experiment: apparent Kd, MS2 coat protein; higher = weaker binding; RNA-MaP array; FMN 200 µM where present
In short: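 The apparent Kd comes from binding curves fitted cluster by cluster, filtered, and summarised as a median. Those curves followed SNAP-549-labelled MS2 coat protein from 0.7 or 1.5 nM, doubling to 3 µM, on Illumina sequencing-chip clusters where stalled E. coli RNA polymerase had transcribed the designs, without and then with constant ligand. The buffer was 100 mM Tris-HCl pH 7.5, 80 mM KCl, 4 mM MgCl2, BSA, DTT, yeast tRNA and Tween-20, and green signal was normalised to red-channel RNA signal and control-cluster median Fmax.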

[1] = designed as: OFF switch for flavin mononucleotide, no ligand
[2] = ligand present: flavin mononucleotide, designed as: OFF switch for flavin mononucleotide
[3] = designed as: ON switch for flavin mononucleotide, no ligand
[4] = ligand present: flavin mononucleotide, designed as: ON switch for flavin mononucleotide

| Sequence | apparent Kd [1] [nM] | apparent Kd [2] [nM] | apparent Kd [3] [nM] | apparent Kd [4] [nM] |
| --- | --- | --- | --- | --- |
| GCAGACGUGGUGAGGAUAUGCUCUACCUCGGUAGAGCAGAAGGCACAUGAGGAUCACCCAUGUGACUCCUCAUC | 18.6 | 19.2 | – | – |
| CCGUGGCAAGGAUAUACAUAGGAGAGGAAGGCAAGAGGAGGACAUGAGGAUCACCCAUGUAGAAGGUGCAGAUC | 73.8 | 67.8 | – | – |
| UGCAUGCUAGGAUAUACGAAACAUUAGGGUUCUUUGUAUGAACAUGAGGAUCACCCAUGUAGAAGGAGCGUGCU | 117 | 296 | – | – |
| CCGGAAACGGGUAGCUGUACAUGAGGAUCACCCAUGUGAUCAUAGGAUAUGGAACCUAAUUGGUUCCAGAAGGAUGUCAGCUAC | – | – | 237 | 598 |
| CAGCGAAAGUAGAAGGCAGUACUGAUACAGUACUGAGGAUAUACAUGAGGAUCACCCAUGUCCUUCAGCUGGAAAUAAAUAAAA | 5.9 | 50.9 | – | – |
| GCCGAACAUGAGGAUCACCCAUGUCUGGGUAAUCAAGGAUAUGGGAAGGCUUUGCCAUGACCAGAAGGUGGUUAUC | – | – | 209 | 23.1 |
| GGUGGACAUGAGGAUCACCCAUGUGAGGAUAUCGGCUGUCUACUCGCUGACGGCUGCUCGAGAAGGCGCAUUGU | 45.4 | 61.5 | – | – |
| GCUGUAAAUGAGAAGGCGAUCAUGAAACAUGAUCGAGGAUAUCAUGUUUACAUGAGGAUCACCCAUGUAUGGGUAUAUUGCAGC | – | – | 618 | 19.6 |
| AAAGAGCGAGGAUAUACGUAUCGGUGCGGCCCGCCGAUGUGACAUGAGGAUCACCCAUGUAGAAGGCGCAGAAA | 26.2 | 33 | – | – |
| UGGAUCAUGGGAGGAUAUCCUCAAGAGACAUGAGGAUCACCCAUGUAUUAUAUGCCUCAUGGCAUGGAGAAGGCCCAUGAUCCU | – | – | 176 | 161 |
| GUCAUGUAAGGAUAUCUUACAUGUGACUUCGGUCACUGUCAAGAGAAGGUACAUGAGGAUCACCCAUGUUCGAC | 17.2 | 21.8 | – | – |
| ACAUGAGGAUCACCCAUGUUAAGCGAGGAUAUUUGACUGCACAUGAGGUUCGCCCAUGUCCUGCCGAAGAAGGUGCGAAUAAUU | – | – | 54.2 | 17.6 |
| UUACUCAUGUAAGGAUAUGCAGCCGUUUCGGUUGCAGAAGGUACUAUAAUACAUGAGGAUCACCCAUGUCUUUUUAAUUUUUAC | – | – | 67.9 | 31.2 |
| UGGUCAUCAUCAGGAUAUUAACAUGGGCUACAUUAAGAAGGGAUAGUGAGAUACGAACUGAAACAUGAGGAUCACCCAUGUUGU | – | – | 105 | 51.9 |
| CCGAAUGUCACAGGAUAUGGUCCGGGCUCGGGACCAGAAGGGUGAUCUCACAUGAGGAUCACCCAUGUGUAGGCGUUAGGCUAC | – | – | 36.7 | 249 |
| GUCAUGUAAGGAUAUCUUACAUGUGACUUCGGUCACUGUCGAGAGAAGGUACAUGAGGAUCACCCAUGUUCGAC | 17.3 | 24 | – | – |
| GGCAAAUGAGCAGGAUAUACAGUACAUGCCUAAUGGAUUCACGCACAUGAGGAUCACCCAUGUACGUAGAAGGGCUCCGAGGAG | 12.2 | 14.4 | – | – |
| UUUUAACAUGAGGAUCACCCAUGUGAGGAUAUCGAAAUUUAUAUUAAUAUUUAUUAAUCGAGAAGGCACAUUUU | 93.7 | 122 | – | – |
| AAGACAAAUGUAGGAUAUGCGUGGCGAAGCUAUGCAGAAGGACAUGAGGAUCACCCAUGUCUUAGCGUCUGCGUACAGAUGCUA | 16.7 | 20.9 | – | – |

| Sequence | apparent Kd [1] [nM] | apparent Kd [2] [nM] | apparent Kd [3] [nM] | apparent Kd [4] [nM] |
| --- | --- | --- | --- | --- |
| UUUUUACAUGAGGAUCACCCAUGUGAGGAUAUGGAUUCGCUGGCCGUAGCCAGUGGAUCCAGAAGGCGCGUGAU | 90 | 175 | – | – |
| UUAAUAGUAGGAUAUACAUGAGGAUCACCCAUGUAGCAACUACAUUAAGGAACCUGAUGUAGAAGGACUCCCAG | 13.3 | 15.2 | – | – |
| ACAUACAUUCGAGGAUAUCGGUGAGAAAUUUUACGAGAAGGCGAUUCAUGAUUUAUUAUUUUGGACAUGAGGAUCACCCAUGUA | – | – | 83.5 | 34.1 |
| GUCCAACAUGAGGAUCACCCAUGUGAGGAUAUGCGAAUUUCAUCAAAAGAUGAAAUUUGCAGAAGGCACAGGAC | 20.2 | 32.8 | – | – |
| CCGAGCUUGGCAGGAUAUAGACUCGAAGUUGAUCCCGCCGGUGGAGACAUGAGGAUCACCCAUGUCUAGAAGGGCCAGUCGAAA | 11.7 | 36 | – | – |
| GACUGCAGAGGAUAUACAUGAGGAUCACCCAUGUGAGAUGCCUGACAGGUGUUGCUGAGUAGAAGGCUGCACUG | 14.1 | 21 | – | – |
| CUGUUUAAAGUGAGGAUAUGAACCUAGAACCAGGAUUAGAAGGCACAUGAGGAUCACCCAUGUGGUUGGUUGGG | 16.6 | 16.7 | – | – |
| GGAUCGUAAGGAUAUACAUGAGGAUCACCCAUGUGGAUCUAACGGGUCGCCAAGUCGUGUAGAAGGUGCCGUCU | 22.7 | 20.6 | – | – |
| GCGUUGCACGAGAAGGCCAAUACAUGAGGAUCACCCAUGUUAAAAUGUUUUGGAGGAUAUCGAUCAUCUACAAUAAAGCAACGC | 12.6 | 11.6 | – | – |
| GGUACCCUGGUUCUUCAAAAUACAUGAGGAUCACCCAUGUACUAGGAUAUCGCGCGAACCCUCGCUGAGAAGGAGUCGAUGGGC | 22 | 23.4 | – | – |
| UUUAUGAAGCUUCGUCAAUACAGUUAGGAUAUGAGAGACAUGAGGAUCACCCAUGUGCAUGUUGAUUAGAAGGAACAAUUAUCU | 15.6 | 14.6 | – | – |
| GAUCCGUCUGUUAGGAUAUGCUUUGGGCUUCCGCAGUAGAAGGAACAUGAGGAUCACCCAUGUCCGAUGCCGUC | 33.4 | 43 | – | – |
| CUUGUACAUGAGGAUCACCCAUGUUAGGAUAUCUCGCCGUCGGCUUGCCGACGGUAUUAGAGAAGGGACUUGGG | 56 | 33 | – | – |
| GGGUACAUCGGAGGAUAUCAUGUAAAUACAUGAGGAUCACCCAUGUCGAUGGAGACAUCGGAGAUUGAGAAGGCCGAUGUUCCG | – | – | 202 | 9.84 |
| UUUUAACAUGAGGAUCACCCAUGUGAGGAUAUCGAAAUUUAUAUUUAUAUUAAUAAUACGAGAAGGCACAUUUU | 63 | 87 | – | – |
| GUAGCAUAGACAGGAUAUUCAUAUAAUAAAUAAACAUGAGGAUCACCCAUGUGGCGAAAGCCUUGGGAGAAGGGUCAAUGCUAC | – | – | 1070 | 82.1 |
| AAAAAACAUGAGGAUCACCCAUGUCGAAAGACGUGAGGAUAUGUACAGACUUCGGUCUGUACAGAAGGCAUGUCAA | – | – | 94 | 20.2 |
| GUAGCAUACCAAGGAUAUUCAGGGCUUGGAUAGACAUGAGGAUCACCCAUGUGGCGAAAGUCAAGGGAGAAGGUGGUAUGCUAC | – | – | 17.6 | 13.4 |
| AAGUCAGCAGGAUAUGCGAUGUUGGGCUAGAUAGCGUGACCACAUGAGGAUCACCCAUGUAGAAGGGCUGGCUA | 37.4 | 43.7 | – | – |

| Sequence | apparent Kd [1] [nM] | apparent Kd [2] [nM] | apparent Kd [3] [nM] | apparent Kd [4] [nM] |
| --- | --- | --- | --- | --- |
| CUCACGUUAGUAGGAUAUCCGACAUGAGGAUCACCCAUGUCACUGCGUCGCUAAGGUAGAUGCAAGGAGAAGGGCUGAUAAAUA | – | – | 259 | 124 |
| UAGCUUGAUUCUCGUGUAUACAUGAGGAUCACCCAUGUGACGCAGGAUAUAGGCGUGUUAGUAGCCUAGAAGGGCGAGCAGCGU | 153 | 235 | – | – |
| UAGCAGUAGGGAGGAUAUGCGAAAGGAAGGCCCGCAGAAGGCCUUACAUGAGGAUCACCCAUGUAGGAUGCCUGGGUGGUGCCC | 13.8 | 20.3 | – | – |
| UAUUAUAUGGAGAAGGACAUGAGGAUCACCCAUGUCGCCGGGCCCGGGAAACCGGGCCCGGCCAUGUAGGAUAUCCGUAUGGUA | 6 | 7.96 | – | – |
| UUGGACGUCGUAGGAUAUGUAGGAUAGUCCUACAUGAGGAUCACCCAUGUUGACAUGGAAGAAGGACAGAAGGACGAUGUCCAU | – | – | 553 | 35.4 |
| AUGUUACAUGAGGAUCACCCAUGUGAGGAUAUGUGUACCGGUAAAAAAGUGAUUGGCCACAGAAGGCAUUUGGA | 33.2 | 35.7 | – | – |
| CUCUUGUGAGGAUAUCAGUAGUAAAAAAAUAAAAUUACUACUGAGAAGGCACAUGAGGAUCACCCAUGUACCUU | 22.9 | 22.7 | – | – |
| AAAAAGUCAGGAUAUGUAGCAAAAGGUGAUCAAAAAAAGCUACAGAAGGGACAUGAGGAUCACCCAUGUAAAAA | 262 | 336 | – | – |
| GGGUACCUGACAUGAGGAUCACCCAUGUCGUGCCUCUGCGGCAAGGAUAUGAUCGCUCGUGUAGGUCAGAAGGUGCCGUUGUUA | – | – | 66.2 | 6.7 |
| AGAAAACAUGAGGAUCACCCAUGUGAGGAUAUCGAUGUCCAAGGCCGGGUGCGGGACUCGAGAAGGCACUUGGG | 75.5 | 38.7 | – | – |
| GGGUACAUCGGAGGAUAUCAUGUAAAUACAUGAGGAUCACCCAUGUCGAUGGAGACAUCGGAGAUUGAGAAGGCCGUUGUACCG | – | – | 168 | 9.18 |
| GGGUGUGAAGGAUAUACAUGAGGAUCACCCAUGUGAGAGGAGAAUGUUGAGGAGGUUGGUAGAAGGUCAGGAGG | 93.8 | 67.6 | – | – |
| GGGUAGGUAGGAUAUGCGUGCAGGGUGUCUUCCAAUGAUCAACAUGAGGAUCACCCAUGUAGAAGGAUCGAGCU | 331 | 319 | – | – |
| CGCUAAGAGAACUAUUAGAGAAGACAUGAGGAUCACCCAUGUAGAAGGACAACGGAAUAAACGUUGUAGGAUAUACACUUAGCG | 22.6 | 17 | – | – |
| GGGUCACAUGAGGAUCACCCAUGUGAGGAUAUGAUACUAUGUACUUCGGUACAUAGUAUCAGAAGGCACAUCCC | 19.2 | 35.7 | – | – |
| AGCUAGUACGAAGGAUAUACAAACAUGAGGAUCACCCAUGUAUACAUGGUUUGAUGAGACUACAUGUAGAAGGUCGUACUAGCA | – | – | 506 | 796 |
| GAGCGAAAGCUCAAUGUCGAUAGCAGAAGGACACAUGAUAACAUGAAAACAUGAGGAUCACCCAUGUAGGAUAUGCUAUCGACU | 8.57 | 13.9 | – | – |
| GGUACUCAAAGAGUACCAAUAUGAACAUGAGGAUCACCCAUGUAGGAUAUGCUACUCAAAGAGUAGCAGAAGGAUAUGUGUCUA | 19.6 | 21.2 | – | – |
